Data from ChEMBL document CHEMBL1141864, “Structure-activity relationships in 1,4-benzodioxan-related compounds. 8.(1) {2-[2-(4-chlorobenzyloxy)phenoxy]ethyl}-[2-(2,6-dimethoxyphenoxy)ethyl]amine (clopenphendioxan) as a tool to highlight the involvement of alpha1D- and alpha1B-adrenoreceptor subtypes in the regulation of human PC-3 …” (J Med Chem, 2005).
The source made the active and inactive calls. The rule behind the calls is not given here.

Target: T1, 5-hydroxytryptamine receptor 1A (Homo sapiens) (UniProt P08908)
T1 sequence (whole entry): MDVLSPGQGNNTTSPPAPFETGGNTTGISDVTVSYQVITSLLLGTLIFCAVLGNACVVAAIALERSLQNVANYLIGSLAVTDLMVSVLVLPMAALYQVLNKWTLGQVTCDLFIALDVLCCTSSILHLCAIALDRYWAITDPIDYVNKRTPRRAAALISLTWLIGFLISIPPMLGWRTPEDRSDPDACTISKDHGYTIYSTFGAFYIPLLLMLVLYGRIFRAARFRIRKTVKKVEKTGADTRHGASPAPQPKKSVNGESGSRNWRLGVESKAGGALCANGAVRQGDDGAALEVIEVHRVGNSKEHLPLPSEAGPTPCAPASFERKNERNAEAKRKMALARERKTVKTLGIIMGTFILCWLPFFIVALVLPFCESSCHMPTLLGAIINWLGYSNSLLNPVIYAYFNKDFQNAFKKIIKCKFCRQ
Assay: Agonist efficacy towards cloned human 5HT1A receptor by [35SGTP]gammaS binding in HeLa cells
Type: cell-based
Settings: not given

SMILES | pD2
COc1cccc(OC)c1OCCNCCOc1ccccc1OCc1ccc(Cl)cc1 [CLOPENPHENDIOXAN] | 6.98
COc1cccc(OC)c1OCCNCCOc1ccccc1OCc1cccc([N+](=O)[O-])c1 | 7.16
COc1cccc(OC)c1OCCNCCOc1ccccc1OCc1ccccc1 | 7.11
COc1cccc(OC)c1OCCNCCOc1ccccc1OCc1ccccc1C | 6.96
COc1cccc(OC)c1OCCNCCOc1ccccc1OCc1ccccc1Cl | 7.31
COc1cccc(OC)c1OCCNCCOc1ccccc1OCc1ccc([N+](=O)[O-])cc1 | 6.15
COc1cccc(OC)c1OCCNCCOc1ccccc1OCc1cccc(Cl)c1 | 7.15
COc1ccc(COc2ccccc2OCCNCCOc2c(OC)cccc2OC)cc1 | 7.92

Target: T2, Alpha-1B adrenergic receptor (Rattus norvegicus) (UniProt P15823)
T2 sequence (whole entry): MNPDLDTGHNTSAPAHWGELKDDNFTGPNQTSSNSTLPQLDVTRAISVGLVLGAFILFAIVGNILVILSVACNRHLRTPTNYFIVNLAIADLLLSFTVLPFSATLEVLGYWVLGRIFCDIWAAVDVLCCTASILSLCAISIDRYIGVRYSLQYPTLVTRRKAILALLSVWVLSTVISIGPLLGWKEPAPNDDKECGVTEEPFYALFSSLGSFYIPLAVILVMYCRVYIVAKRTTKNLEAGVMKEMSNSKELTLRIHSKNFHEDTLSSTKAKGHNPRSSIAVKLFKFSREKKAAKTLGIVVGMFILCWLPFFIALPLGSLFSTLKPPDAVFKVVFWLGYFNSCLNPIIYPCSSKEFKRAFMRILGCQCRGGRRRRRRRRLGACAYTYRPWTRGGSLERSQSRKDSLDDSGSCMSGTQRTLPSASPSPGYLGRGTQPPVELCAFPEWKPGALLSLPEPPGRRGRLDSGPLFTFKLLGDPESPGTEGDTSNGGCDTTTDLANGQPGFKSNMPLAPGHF
Assay: ADRA1B blocking activity assessed by antagonism of (-)-phenylephrine induced contractions on isolated rat spleen
Type: functional, tissue-based
Settings: not given
How it was run: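 Isolated rat tissue: each antagonist concentration tested four times over 0.01–1 μM; pK_B calculated by van Rossum method from shifts of (-)-noradrenaline contraction curves (vas deferens, α1A; thoracic aorta, α1D) or (-)-phenylephrine contraction curves (spleen, α1B).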

SMILES | pKb
COc1cccc(OC)c1OCCNCCOc1ccccc1OCc1ccc(Cl)cc1 [CLOPENPHENDIOXAN] | 8.06
COc1cccc(OC)c1OCCNCCOc1ccccc1OCc1cccc([N+](=O)[O-])c1 | 8.74
COc1cccc(OC)c1OCCNCCOc1ccccc1OCc1ccccc1 | 8.3
COc1cccc(OC)c1OCCNCCOc1ccccc1OCc1ccccc1C | 7.67
COc1cccc(OC)c1OCCNCCOc1ccccc1OCc1cccc(C)c1 | 8.2
COc1cccc(OC)c1OCCNCCOc1ccccc1OCc1ccccc1Cl | 7.52
COc1cccc(OC)c1OCCNCCOc1ccccc1OCc1ccccc1[N+](=O)[O-] | 8.56
COc1cccc(COc2ccccc2OCCNCCOc2c(OC)cccc2OC)c1 | 8.31
COc1cccc(OC)c1OCCNCCOc1ccccc1OCc1ccc([N+](=O)[O-])cc1 | 9.02
COc1cccc(OC)c1OCCNCCOc1ccccc1OCc1ccc(C)cc1 | 8.43
COc1ccccc1COc1ccccc1OCCNCCOc1c(OC)cccc1OC | 8.13
COc1cccc(OC)c1OCCNCCOc1ccccc1OCc1cccc(Cl)c1 | 7.93
COc1ccc(COc2ccccc2OCCNCCOc2c(OC)cccc2OC)cc1 | 9.51

Target: T1, 5-hydroxytryptamine receptor 1A (Homo sapiens)
Assay: Maximum response towards cloned human 5HT1A receptor
Settings: not given

SMILES | %max [%]
COc1cccc(OC)c1OCCNCCOc1ccccc1OCc1ccc(Cl)cc1 [CLOPENPHENDIOXAN] | 60
COc1cccc(OC)c1OCCNCCOc1ccccc1OCc1cccc([N+](=O)[O-])c1 | 44.4
COc1cccc(OC)c1OCCNCCOc1ccccc1OCc1ccccc1 | 45.7
COc1cccc(OC)c1OCCNCCOc1ccccc1OCc1ccccc1C | 75.6
COc1cccc(OC)c1OCCNCCOc1ccccc1OCc1ccccc1Cl | 74.4
COc1cccc(OC)c1OCCNCCOc1ccccc1OCc1ccc([N+](=O)[O-])cc1 | 79.1
COc1cccc(OC)c1OCCNCCOc1ccccc1OCc1cccc(Cl)c1 | 67.1
COc1ccc(COc2ccccc2OCCNCCOc2c(OC)cccc2OC)cc1 | 21.6

Test system: PC-3
Assay: Inhibition of NE-induced increase of PC3 cell proliferation using ELISA BrdU
Type: functional, cell-based
Settings: Homo sapiens
How it was run: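 PC-3 cells (7×10^4/well) plated 24 h, then given noradrenaline (0–50 μM) alone or with antagonist (1 μM, or 0.5 μM for one compound) for 16 h. BrdU added for the last 4 h and read by colorimetric ELISA as % growth; mean ± SD of three experiments.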

SMILES | Activity
COc1cccc(OC)c1OCCNCCOc1ccccc1OCc1ccc(Cl)cc1 [CLOPENPHENDIOXAN] | Active
COc1cccc(OC)c1OCCNCCOc1ccccc1OCc1ccccc1 | Active

Target: T3, Alpha-1B adrenergic receptor (Homo sapiens, UniProt P35368)
T3 sequence (P35368 whole entry): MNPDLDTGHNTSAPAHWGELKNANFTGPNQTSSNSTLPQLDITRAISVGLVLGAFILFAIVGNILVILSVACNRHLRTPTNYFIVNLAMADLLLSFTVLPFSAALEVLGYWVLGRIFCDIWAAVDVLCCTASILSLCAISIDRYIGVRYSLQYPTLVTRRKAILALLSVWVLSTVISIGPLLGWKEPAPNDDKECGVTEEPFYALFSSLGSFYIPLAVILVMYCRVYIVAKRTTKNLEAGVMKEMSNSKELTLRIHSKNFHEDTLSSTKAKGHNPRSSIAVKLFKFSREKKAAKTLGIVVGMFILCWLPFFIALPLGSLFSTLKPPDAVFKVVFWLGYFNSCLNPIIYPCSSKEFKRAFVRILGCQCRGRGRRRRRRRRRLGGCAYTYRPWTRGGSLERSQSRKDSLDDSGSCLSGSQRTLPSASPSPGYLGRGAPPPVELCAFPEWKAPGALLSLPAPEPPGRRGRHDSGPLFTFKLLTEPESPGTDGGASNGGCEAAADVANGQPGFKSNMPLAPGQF
Assay: Displacement of [3H]prazosin from cloned human ADRA1B expressed in CHO cells
Type: cell-based
Settings: not given

SMILES | Ki [µM]
COc1cccc(OC)c1OCCNCCOc1ccccc1OCc1ccc(Cl)cc1 [CLOPENPHENDIOXAN] | 0.001
COc1cccc(OC)c1OCCNCCOc1ccccc1OCc1cccc([N+](=O)[O-])c1 | 0.000794
COc1cccc(OC)c1OCCNCCOc1ccccc1OCc1ccccc1 | 0.000537
COc1cccc(OC)c1OCCNCCOc1ccccc1OCc1ccccc1C | 0.000794
COc1cccc(OC)c1OCCNCCOc1ccccc1OCc1cccc(C)c1 | 0.000251
COc1cccc(OC)c1OCCNCCOc1ccccc1OCc1ccccc1Cl | 0.000562
COc1cccc(OC)c1OCCNCCOc1ccccc1OCc1ccccc1[N+](=O)[O-] | 0.00251
COc1cccc(COc2ccccc2OCCNCCOc2c(OC)cccc2OC)c1 | 0.002
COc1cccc(OC)c1OCCNCCOc1ccccc1OCc1ccc([N+](=O)[O-])cc1 | 0.000398
COc1cccc(OC)c1OCCNCCOc1ccccc1OCc1ccc(C)cc1 | 0.000251
COc1ccccc1COc1ccccc1OCCNCCOc1c(OC)cccc1OC | 0.00631
COc1cccc(OC)c1OCCNCCOc1ccccc1OCc1cccc(Cl)c1 | 0.000158
COc1ccc(COc2ccccc2OCCNCCOc2c(OC)cccc2OC)cc1 | 0.000398

Test system: PC-3
Assay: Cytotoxic activity on human PC3 prostate cancer cells by SRB assay
Type: functional
Settings: not given
How it was run: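 NCI-protocol SRB assay on PC-3 cells grown in DMEM/10% FBS/2 mM glutamine. Seeded 24 h, then compounds in medium for 48 h at 37 °C, 5% CO2, in quadruplicate. A time-zero plate was read. Cells TCA-fixed, stained with 0.4% SRB, absorbance at 520 nm. GI50, TGI and LC50 interpolated from % growth versus log concentration.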

SMILES | Activity [%]
COc1cccc(OC)c1OCCNCCOc1ccccc1OCc1cccc([N+](=O)[O-])c1 | <50
COc1cccc(OC)c1OCCNCCOc1ccccc1OCc1ccccc1C | <50
COc1cccc(OC)c1OCCNCCOc1ccccc1OCc1ccc([N+](=O)[O-])cc1 | <50
COc1ccc(COc2ccccc2OCCNCCOc2c(OC)cccc2OC)cc1 | <50

Same assay, conditions: Homo sapiens, PC-3

SMILES | GI50 [µM] | LC50 (50% lethal concentration) [µM] | TGI [µM]
COc1cccc(OC)c1OCCNCCOc1ccccc1OCc1ccc(Cl)cc1 [CLOPENPHENDIOXAN] | 2.4 | 52.5 | 14.5
COc1cccc(OC)c1OCCNCCOc1ccccc1OCc1cccc([N+](=O)[O-])c1 | 13.2 | – | 38.9
COc1cccc(OC)c1OCCNCCOc1ccccc1OCc1ccccc1 | 26.9 | 193 | 76.9
COc1cccc(OC)c1OCCNCCOc1ccccc1OCc1ccccc1C | 11.5 | – | 33.9
COc1cccc(OC)c1OCCNCCOc1ccccc1OCc1cccc(C)c1 | 12 | 87.1 | 32.3
COc1cccc(OC)c1OCCNCCOc1ccccc1OCc1ccccc1Cl | 5.4 | 58.9 | 17.8
COc1cccc(OC)c1OCCNCCOc1ccccc1OCc1ccccc1[N+](=O)[O-] | 13.2 | 95.5 | 34.7
COc1cccc(COc2ccccc2OCCNCCOc2c(OC)cccc2OC)c1 | 2.5 | 61.7 | 15.1
COc1cccc(OC)c1OCCNCCOc1ccccc1OCc1ccc([N+](=O)[O-])cc1 | 12 | – | 43.6
COc1cccc(OC)c1OCCNCCOc1ccccc1OCc1ccc(C)cc1 | 7.8 | 61.7 | 27.5
COc1ccccc1COc1ccccc1OCCNCCOc1c(OC)cccc1OC | 8.9 | 100 | 30.2
COc1cccc(OC)c1OCCNCCOc1ccccc1OCc1cccc(Cl)c1 | 5.9 | 58.9 | 20.4
COc1ccc(COc2ccccc2OCCNCCOc2c(OC)cccc2OC)cc1 | 8.5 | – | 34.7
